CAL PDZ FP-1: CAL PDZ (human) peptide binding inhibition; Q9HD26; purified CAL PDZ, TMR-peptide fluorescence polarization, 1 h; inhibition, % at 24.9 µM; 300,000 tested, 0.92% active; AID 602252;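 active = mean inhibition of at least 30% with at least half of replicates also reaching 30%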;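 note: 0% = DMSO neutral control and 100% = excess unlabeled competitor peptide PRC23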
CAL PDZ FP-2: inhibitors of human CAL PDZ peptide binding | purified CAL PDZ, TMR-peptide fluorescence polarization, 1 h | inhibition, % at 20 µM | 330,000 tested, 0.02% active | AID 504414;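 active = highest replicate inhibition of at least 40%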;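 note: plate controls were DMSO neutral control wells for no effect and unlabeled competitor peptide control wells for full effect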
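Assay system – tagged CAL PDZ protein CerCALP, purified · Timing – 1 h at RT · Compound – single point, 20 µM · Measured by – fluorescence polarization from S- and P-plane intensities, G-factor corrected · Evaluation – inhibition from polarization loss · Probe or stimulus – TMR reporter peptide T*-PRC34 · Buffer or medium – pH 7.4 phosphate-saline buffer, reducing agent, detergent, IgG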
CDK5 p35 inh: CDK5/p35 (human) kinase inhibition | inhibition, % at 10 µM | 330,000 tested, 0.01% active | AID 488839 | Recombinant CDK5/p35, ADP-Glo luminescence, 60 min | Q00535+Q15078;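 active = highest replicate inhibition of at least 50% and at least 75% of replicates reaching 50%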;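 note: plate controls were DMSO neutral control for no effect and GW8510 at 10 µM for full effect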
Target sequence (Q00535 whole entry, looked up): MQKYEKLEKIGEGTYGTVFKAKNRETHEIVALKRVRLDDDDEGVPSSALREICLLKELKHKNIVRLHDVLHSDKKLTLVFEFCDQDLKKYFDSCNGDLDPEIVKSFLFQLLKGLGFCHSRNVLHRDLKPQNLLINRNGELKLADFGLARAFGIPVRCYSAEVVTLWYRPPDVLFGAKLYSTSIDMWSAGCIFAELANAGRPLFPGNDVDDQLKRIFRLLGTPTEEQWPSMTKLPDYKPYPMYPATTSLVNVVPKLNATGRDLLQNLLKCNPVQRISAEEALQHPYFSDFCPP
Target sequence (Q15078 whole entry, looked up): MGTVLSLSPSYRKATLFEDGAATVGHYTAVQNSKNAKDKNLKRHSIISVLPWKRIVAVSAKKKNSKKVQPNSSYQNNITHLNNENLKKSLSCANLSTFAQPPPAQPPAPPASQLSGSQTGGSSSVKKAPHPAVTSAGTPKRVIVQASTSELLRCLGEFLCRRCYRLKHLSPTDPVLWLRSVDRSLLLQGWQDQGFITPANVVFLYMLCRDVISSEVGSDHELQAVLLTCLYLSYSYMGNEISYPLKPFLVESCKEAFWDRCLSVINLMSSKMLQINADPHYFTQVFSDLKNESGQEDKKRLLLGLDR
DYRK1A inh: inhibitors of rat Dyrk1A kinase | 310,000 tested, 0.43% active | ADP-Glo luminescence, NFATc1 peptide | inhibition, % at 12.5 µM; in the data active = inhibition above about 50%;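 note: plate controls were vehicle with enzyme for no effect and no enzyme for full effect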
PvdQ inh: P. aeruginosa PvdQ acylase inhibition | purified PvdQ acylase, fluorescence plate reader | inhibition, % at 10 µM | 340,000 tested, 0.063% active | AID 488965; in the data active = inhibition above about 30%, passing the limit was not always enough;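 note: 0% = vehicle neutral wells and 100% = reference inhibitor wells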
Tb MetRS inh: Trypanosoma brucei MetRS inhibition. purified T. brucei MetRS, ATP depletion, Kinase-Glo luminescence. inhibition, % at 11.9 µM. 360,000 tested, 0.4% active. AID 624268;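 active = inhibition above a per-plate cutoff of the control wells' mean inhibition plus 3 SD, cut at about 5.5% in these data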;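 note: 0% = DMSO wells median and 100% = median of wells with control inhibitor compound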
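Test system – parasite MetRS enzyme · Reagent – substrates ATP, L-methionine and bulk Escherichia coli tRNA · Doses – 11.9 µM compound single dose, 0.9% DMSO · Times – 15 min enzyme-compound preincubation, 2 h reaction, 10 min detection, 25 °C · Signal – Kinase-Glo luminescence, ATP depletion format · Controls – DMSO-only wells as low control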
Starred values were filed as active, the others as inactive; . = no result given. An excerpt weighted towards active compounds, which were near 1.4% of everything screened.

SMILES	CAL PDZ FP-1	CAL PDZ FP-2	CDK5 p35 inh	DYRK1A inh	PvdQ inh	Tb MetRS inh
O=C(O)CCN1C(=O)NC2(CCCC2)C1=O	-1.7	-1.4	0.9	3.1	-12.9	0.1
CSc1cccc(CN2CCCC(CNC(=O)c3ccco3)C2)c1 (stereo unspecified)	146.4*	-0.8	-3.3	-3.3	-11.6	-0.2
CCN(CC)c1ccc(C(=O)O)cc1	-2.9	-3.6	-1.6	12.3	-5.6	-0.5
COc1ccc2[nH]cc(CCNC(=O)Cc3ccc(F)cc3)c2c1	78.9*	-4.0	1.0	-1.7	-2.5	-0.1
O=c1c(-c2ccccc2)c(-c2ccccc2)oc2cc(O)cc(O)c12	-7.3	-2.2	1.2	46.3	3.1	-1.0
CCOC(=O)CCn1c(=S)n(CCC(=O)OCC)c2ccccc21	54.9*	1.2	2.1	.	8.9	-0.4
CCc1nc2c(OCc3ccccc3C)cccn2c1N(C)C(=O)C1CC1	.	.	.	.	.	0.3
Cn1c2ccccc2c2cc(/C=N/NC(=O)c3cc(O)cc(O)c3)ccc21	-1.4	-1.0	-1.1	7.4	0.9	0.0
COc1ccc(NC(C)=O)cc1NC(C)C(=O)Nc1cccc(S(=O)(=O)N2CCOCC2)c1 (stereo unspecified)	-2.0	0.8	0.9	.	-17.6	0.1
CC1CCC(NC(=O)c2nn(C)c3c2CSc2ccccc2-3)CC1 (stereo unspecified)	70.2*	-2.0	3.6	4.7	-9.2	-0.4
O=C(Nc1ccccc1N1CCCCC1)c1ccc(Cl)c([N+](=O)[O-])c1	.	0.1	1.4	-2.8	5.9	-1.6
O=C(CN1CCCCC1)N=Nc1c(O)[nH]c2ccccc12	40.6*	-1.0	0.5	-1.5	-8.3	-0.2
O=C(Nc1ccc2[nH]c(=O)[nH]c2c1)c1cc(F)c(F)cc1Cl	54.7*	0.1	0.4	1.8	-13.3	-0.2
O=[N+]([O-])c1ccc(N2CCCC2)cc1NC1CC1	35.6*	-0.8	.	3.5	-10.3	-0.3
COc1ccc(NN=Nc2ccc([N+](=O)[O-])cc2)cc1	41.7*	0.2	0.6	-1.8	2.3	-1.2
COc1ccc(NC(=O)c2cc(F)c(F)cc2Cl)cc1Cl	-7.5	-3.7	0.8	11.6	-7.0	3.1
Cc1cc(F)cc(-c2cc(C(=O)NCc3ccccn3)[nH]n2)c1	.	.	.	.	.	-0.1
Cc1ccc(S(=O)(=O)N(C)C)cc1NC(=S)N1CCc2ccccc21	49.2*	-1.8	0.0	.	-5.0	-0.6
COc1ccc(-c2cn3cc(C)ccc3n2)cc1F	-0.6	-6.7	-0.3	-1.0	58.7*	-0.8
CCCCC(=O)Nc1nn(CC(C)C)c2nc3ccccc3cc12	30.4*	0.7	3.2	-17.5	-8.6	0.4
COc1cccc(-c2cnc(C(O)c3ccc(Cl)cc3C)[nH]2)c1 (stereo unspecified)	.	.	.	.	.	-0.4
CCCNC(=O)C1(C)CCN(C(=O)/C=C/c2ccccc2)C1 (stereo unspecified)	.	.	.	.	.	-0.4
CC1(C(=O)NCc2ccccc2)CSCC(=O)N1Cc1cccc(C(F)(F)F)c1 (stereo unspecified)	.	.	.	.	.	0.2
COc1cc(SC)ccc1C(=O)OC(C)C(=O)Nc1ccc(NC(C)=O)cc1 (stereo unspecified)	56.0*	-1.0	-0.4	1.3	-6.9	-0.3
CC1(C)CC(NC(=O)C2CCN(S(=O)(=O)c3ccc(Cl)c(C(F)(F)F)c3)CC2)CC(C)(C)N1	57.7*	0.3	-0.8	-0.7	-6.0	-0.3
SMILES	CAL PDZ FP-1	CAL PDZ FP-2	CDK5 p35 inh	DYRK1A inh	PvdQ inh	Tb MetRS inh
O=C(O)C1CC=CCC1C(=O)NCCCCc1ccccc1 (stereo unspecified)	81.9*	-1.1	1.3	0.9	-10.5	-0.2
COCCCN1C(=O)C(CC(=O)NC(c2ccccc2)c2ccccc2)CC(C(=O)N2CCOCC2)=C1C (stereo unspecified)	.	.	.	.	.	-0.1
CCOc1ccc(NC(=O)CN(C)CC(=O)NC2CCCc3ccccc32)cc1OCC (stereo unspecified)	40.3*	0.1	1.2	0.5	-13.4	-0.2
COc1ccc(OC)c(C(=O)CSc2nnnn2C)c1	-1.1	-2.9	0.2	3.5	-6.4	-0.4
COc1ccc([C@H]2CC(=O)C[C@@H](CCn3cc(CCc4ccccc4)nn3)O2)cc1	.	.	.	.	.	-0.4
O=C(COC(=O)c1cccc(-n2cnnn2)c1)Nc1c(Cl)cccc1C(F)(F)F	61.9*	-2.1	0.3	-1.6	-21.3	-0.4
Nc1nc2cc3c(cc2cc1C(=O)NCc1ccc(F)cc1)OCO3	.	.	.	.	.	-0.1
CC(=O)Nc1ccc(C(=O)CN2C(=O)NC3(CCCCCC3)C2=O)c(F)c1	2.3	-0.3	-0.8	-3.8	-4.5	-0.4
Cc1cc(C)nc(S/C=C/C(=O)c2ccccc2F)n1	80.1*	-0.2	1.4	12.2	-12.8	-0.9
O=[N+]([O-])c1ccc(NN=Cc2ccc(O)cc2)nc1	-1.2	0.6	2.0	5.1	10.8	-0.1
COC(=O)CN1C(=O)CSc2ccc(S(=O)(=O)N3CCC(C)CC3)cc21	.	.	.	.	.	0.0
CC(=O)Nc1ccc2c(c1)Cc1cc(N3C(=O)C=CC3=O)ccc1-2	-4.5	1.2	-0.5	-0.3	-6.7	-0.4
CCCN(CC(=O)Nc1ccccc1C)C(=O)CCCc1c[nH]c2ccccc12	131.5*	0.3	1.5	.	-14.8	1.0
CCCCNC(=O)C[C@@H]1C[C@@]2(C(=O)OCC)CCC=C2N(Cc2ccc(Cl)cc2Cl)C1=O	.	.	.	.	.	-0.8
O=C(Cc1ccc(NC(=O)C2CCN(C(=O)CCc3ccccc3)CC2)cc1)Nc1ccc(C(=O)N2CCOCC2)cc1	2.9	-0.6	-2.8	5.9	-7.2	-1.0
O=C(NCc1ccc2c(c1)OCO2)c1nc(Cn2cc(Br)cn2)no1	36.7*	-1.1	0.9	-4.6	-12.4	0.8
O=C(C1CCC1)N1CCN(c2ccc(Cl)cc2)CC1	4.6	2.7	0.5	-3.9	35.9*	-0.6
COc1ccc(N(C)S(=O)(=O)c2cccc(C(=O)Nc3nc4ccccc4[nH]3)c2)cc1	-4.4	-2.8	0.6	19.1	-1.2	0.2
CC1(CNC(=O)C(=O)NCC2(C)CO2)CO1 (stereo unspecified)	40.6*	0.9	-2.0	3.2	-17.4	0.2
Cc1ccc(S(=O)(=O)Nc2ccccc2C(=O)N2CCN(C)CC2)cc1	43.9*	0.9	0.4	-4.8	-0.3	-0.5
COCCN(C(=O)COC(=O)/C=C/c1ccc2ccccc2n1)c1c(N)n(Cc2ccccc2)c(=O)[nH]c1=O	42.9*	-4.4	1.5	-4.0	-15.5	-0.3
Cn1nnnc1SCC(=O)NCc1cccs1	52.8*	-0.7	0.7	1.3	-4.9	-0.1
CC(=O)Oc1ccc2occ(C(=O)c3ccccc3)c2c1	.	.	.	.	.	1.6
